Molecular target: T1, Endothelin-1 receptor (Rattus norvegicus, UniProt P26684)
T1 sequence (P26684 whole entry): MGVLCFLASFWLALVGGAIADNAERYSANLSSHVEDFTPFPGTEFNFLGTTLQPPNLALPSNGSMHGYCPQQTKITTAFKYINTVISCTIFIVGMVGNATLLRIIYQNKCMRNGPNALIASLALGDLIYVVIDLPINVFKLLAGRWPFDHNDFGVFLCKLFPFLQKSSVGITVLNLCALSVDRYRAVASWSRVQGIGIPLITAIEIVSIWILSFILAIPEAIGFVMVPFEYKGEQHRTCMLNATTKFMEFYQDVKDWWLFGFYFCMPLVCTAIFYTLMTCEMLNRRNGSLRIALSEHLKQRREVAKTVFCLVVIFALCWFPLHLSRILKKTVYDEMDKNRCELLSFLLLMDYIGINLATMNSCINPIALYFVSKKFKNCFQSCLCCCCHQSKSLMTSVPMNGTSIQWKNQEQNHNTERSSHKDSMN
Assay: Inhibition of [125I]endothelin-l binding to endothelin A receptor of rat thoracic aorta smooth muscle cells
Format: tissue-based
Outline: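 Membranes from A10 rat thoracic aorta smooth muscle cells (cultured, trypsin-detached, stored at -70 °C, then thawed, homogenized and centrifuged to a membrane pellet). Samples filtered through glass fiber filters and washed, then filter-retained radioactivity counted.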

| IC50 [µM] | Compound |
| --- | --- |
| 24 | Cc1noc(NS(=O)(=O)c2ccc3c(N)cccc3c2)c1C |
| 0.015 | Cc1onc(NS(=O)(=O)c2cccc3c(N(C)C)cccc23)c1C |
| 27.5 | CC(=O)Nc1cccc2ccc(S(=O)(=O)Nc3onc(C)c3C)cc12 |
| 1.45 | Cc1noc(NS(=O)(=O)c2cccc3ccc(N)cc23)c1C |
| 3.4 | CC(=O)Nc1ccc(S(=O)(=O)Nc2onc(C)c2C)c2ccccc12 |
| 3.1 | Cc1noc(NS(=O)(=O)c2cccc3ccccc23)c1C |
| 0.84 | Cc1noc(NS(=O)(=O)c2cccc3cc(N(C)C)ccc23)c1C |
| 1.3 | CC(=O)Nc1ccc2c(S(=O)(=O)Nc3onc(C)c3C)cccc2c1 |
| 53 | Cc1cc(NS(=O)(=O)c2ccc(O)cc2)no1 |
| 10 | Cc1noc(NS(=O)(=O)c2ccc3ccc(N)cc3c2)c1C |
| 2.4 | Cc1noc(NS(=O)(=O)c2cccc3cc(N)ccc23)c1C |
| 1.4 | Cc1noc(NS(=O)(=O)c2ccc3ccc(N(C)C)cc3c2)c1C |
| 0.004 | Cc1noc(NS(=O)(=O)c2cccc3c(N(C)C(C)C)cccc23)c1C |
| 9.8 | Cc1noc(NS(=O)(=O)c2ccc3cccc(N)c3c2)c1C |
| 3.5 | Cc1noc(NS(=O)(=O)c2ccc(N)c3ccccc23)c1C |
| 1.3 | Cc1noc(NS(=O)(=O)c2cccc(N)c2)c1C |
| 5.6 | Cc1noc(NS(=O)(=O)c2cccc3ccc(N(C)C)cc23)c1C |
| 42 | CC(=O)Nc1ccc2ccc(S(=O)(=O)Nc3onc(C)c3C)cc2c1 |
| 31.5 | Cc1noc(NS(=O)(=O)c2ccc3cccc(N(C)C)c3c2)c1C |
| 0.6 | Cc1noc(NS(=O)(=O)c2ccc3cc(N)ccc3c2)c1C |
| 5 | CCNc1ccc(S(=O)(=O)Nc2onc(C)c2C)cc1 |
| 84 | Cc1noc(NS(=O)(=O)c2ccc(N(C)C)cc2)c1C |
| 0.016 | CC(=O)Nc1cccc2c(S(=O)(=O)Nc3noc(C)c3C)cccc12 |
| 0.51 | Cc1onc(NS(=O)(=O)c2ccc(N)cc2)c1Br |
| 0.005 | Cc1noc(NS(=O)(=O)c2cccc3c(NC(C)C)cccc23)c1C |
| 3.8 | CC(=O)Nc1ccc2cc(S(=O)(=O)Nc3onc(C)c3C)ccc2c1 |
| 0.015 | Cc1noc(NS(=O)(=O)c2cccc3c(N(C)C)cccc23)c1C [BMS-182874] |
| 0.26 | Cc1onc(NS(=O)(=O)c2ccc(N)cc2)c1C [SULFATROXAZOLE] |

From ChEMBL document CHEMBL1128243, “Three-dimensional quantitative structure-activity relationships of sulfonamide endothelin inhibitors” (J Med Chem, 1995)
